This passage reports inhibition of growth and Ki results from ChEMBL document CHEMBL3046448, “Design and syntheses of novel phthalazin-1(2H)-one derivatives as acetohydroxyacid synthase inhibitors” (J Agric Food Chem, 2006).

For the first assay, the system named is Setaria viridis. The experiment in a line: Herbicidal activity against Setaria viridis (green foxtail) assessed as growth inhibition at 150 g ai/ha applied as pre-emergence treatment 24 hr after weeds seeds sowing under green house conditions measured 15 days post compound treatment. As to conditions: read-out: GI. The assay is classed as functional. The method, boiled down:
(§1)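 Pre-emergence spray applied 24 h after sowing weeds in pots in a greenhouse. Clay soil: pH 6.5, 1.6% organic matter, 37.3% clay, CEC 12.1 cmol/kg. Formulation: 100 g/L emulsified concentrate (DMF solvent, TW-80 emulsifier) diluted with water to 150 g ai/ha. Untreated and DMF-treated controls. Growth inhibition judged visually at 15 days: ++ >80%, + 50-80%, − <50%.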
On to `COc1cc(OC)nc(Oc2cccc3c(C)nn(CC(=O)OC(C)(C)C)c(=O)c23)n1`, for which the inhibition of growth at 150 g/ha is under 50%.
Still for that read-out and setting: next, `COc1cc(OC)nc(Oc2cccc3c(C)nn(CC4OCCO4)c(=O)c23)n1`: under 50%.
Regarding `CO/N=C(/C)c1cccc(Oc2nc(OC)cc(OC)n2)c1C(=O)OC` [PYRIMINOBAC-METHYL], the inhibition of growth at 150 g/ha is under 50%.

The next assay concerns Brassica juncea. The experiment in a line: Herbicidal activity against Brassica juncea assessed as growth inhibition at 150 g ai/ha applied as post-emergence treatment under green house conditions measured 15 days post compound treatment. Format: functional. The settings on record: 360 h, read-out: GI. The method, boiled down: (§2)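 Post-emergence spray on pot-grown dicot weeds at the two-leaf stage in a greenhouse. Clay soil: pH 6.5, 1.6% organic matter, 37.3% clay, CEC 12.1 cmol/kg. Formulation: 100 g/L DMF/TW-80 emulsified concentrate, water-diluted to 150 g ai/ha. Untreated and DMF solvent controls. Visual inhibition rating at 15 days: ++ >80%, + 50-80%, − <50%.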
As to `COc1cc(OC)nc(Oc2cccc3c(C)nn(CC(=O)OC(C)(C)C)c(=O)c23)n1`, the inhibition of growth at 150 g/ha is under 50%.
Regarding `COc1cc(OC)nc(Oc2cccc3c(C)nn(CC4OCCO4)c(=O)c23)n1`, the inhibition of growth at 150 g/ha was determined as 50%.

In the next assay the test system is Brassica juncea. Briefly: Herbicidal activity against Brassica juncea assessed as growth inhibition at 150 g ai/ha applied as pre-emergence treatment 24 hr after weeds seeds sowing under green house conditions measured 15 days post compound treatment. The assay is classed as functional. As to conditions: read-out: GI. The procedure, abridged:
as §1
On to `COc1cc(OC)nc(Oc2cccc3c(C)nn(CC(=O)OC(C)(C)C)c(=O)c23)n1`, for which the inhibition of growth at 150 g/ha is under 50%.
Regarding `COc1cc(OC)nc(Oc2cccc3c(C)nn(CC4OCCO4)c(=O)c23)n1`, the inhibition of growth at 150 g/ha is under 50%.
On the same count and under the same terms, next, `CO/N=C(/C)c1cccc(Oc2nc(OC)cc(OC)n2)c1C(=O)OC` [PYRIMINOBAC-METHYL]: under 50%.

Another assay deals with Echinochloa crus-galli. The experiment in a line: Herbicidal activity against Echinochloa crus-galli (barnyard grass) assessed as growth inhibition at 150 g ai/ha applied as pre-emergence treatment 24 hr after weeds seeds sowing under green house conditions measured 15 days post compound treatment. Format: functional. As to conditions: read-out: GI. The method, boiled down:
as §1
Take `COc1cc(OC)nc(Oc2cccc3c(C)nn(CC(=O)OC(C)(C)C)c(=O)c23)n1`: the inhibition of growth at 150 g/ha was under 50%.
As to `COc1cc(OC)nc(Oc2cccc3c(C)nn(CC4OCCO4)c(=O)c23)n1`, the inhibition of growth at 150 g/ha was under 50%.
For the molecule `CO/N=C(/C)c1cccc(Oc2nc(OC)cc(OC)n2)c1C(=O)OC` [PYRIMINOBAC-METHYL], the inhibition of growth at 150 g/ha is under 50%.

The test system of a further assay is Digitaria sanguinalis. Briefly: Herbicidal activity against Digitaria sanguinalis (hairy crabgrass) assessed as growth inhibition at 150 g ai/ha applied as pre-emergence treatment 24 hr after weeds seeds sowing under green house conditions measured 15 days post compound treatment. Format: functional. The settings on record: read-out: GI. The method, boiled down:
as §1
Turning to `COc1cc(OC)nc(Oc2cccc3c(C)nn(CC(=O)OC(C)(C)C)c(=O)c23)n1`, the inhibition of growth at 150 g/ha is under 50%.
For `COc1cc(OC)nc(Oc2cccc3c(C)nn(CC4OCCO4)c(=O)c23)n1`, the inhibition of growth at 150 g/ha is under 50%.
Consider `CO/N=C(/C)c1cccc(Oc2nc(OC)cc(OC)n2)c1C(=O)OC` [PYRIMINOBAC-METHYL], for which the inhibition of growth at 150 g/ha is under 50%.

A further assay concerns Chenopodium album. Briefly: Herbicidal activity against Chenopodium album assessed as growth inhibition at 150 g ai/ha applied as pre-emergence treatment 24 hr after weeds seeds sowing under green house conditions measured 15 days post compound treatment. Format: functional. As to conditions: read-out: GI. The procedure, abridged:
as §1
For `COc1cc(OC)nc(Oc2cccc3c(C)nn(CC(=O)OC(C)(C)C)c(=O)c23)n1`, the inhibition of growth at 150 g/ha was under 50%.
For the molecule `COc1cc(OC)nc(Oc2cccc3c(C)nn(CC4OCCO4)c(=O)c23)n1`, the inhibition of growth at 150 g/ha is under 50%.
`CO/N=C(/C)c1cccc(Oc2nc(OC)cc(OC)n2)c1C(=O)OC` [PYRIMINOBAC-METHYL]: the inhibition of growth at 150 g/ha is under 50%.

For another assay, the system named is Amaranthus retroflexus. Briefly: Herbicidal activity against Amaranthus retroflexus assessed as growth inhibition at 150 g ai/ha applied as pre-emergence treatment 24 hr after weeds seeds sowing under green house conditions measured 15 days post compound treatment. Format: functional. The settings on record: read-out: GI. The procedure, abridged:
as §1
Regarding `COc1cc(OC)nc(Oc2cccc3c(C)nn(CC(=O)OC(C)(C)C)c(=O)c23)n1`, the inhibition of growth at 150 g/ha was under 50%.
Same read-out and setting: next, `COc1cc(OC)nc(Oc2cccc3c(C)nn(CC4OCCO4)c(=O)c23)n1`: under 50%; `CO/N=C(/C)c1cccc(Oc2nc(OC)cc(OC)n2)c1C(=O)OC` [PYRIMINOBAC-METHYL]: under 50%.

For a further assay, the target named is T1, Acetolactate synthase, chloroplastic (Arabidopsis thaliana, UniProt P17597).
T1 sequence (P17597 whole entry): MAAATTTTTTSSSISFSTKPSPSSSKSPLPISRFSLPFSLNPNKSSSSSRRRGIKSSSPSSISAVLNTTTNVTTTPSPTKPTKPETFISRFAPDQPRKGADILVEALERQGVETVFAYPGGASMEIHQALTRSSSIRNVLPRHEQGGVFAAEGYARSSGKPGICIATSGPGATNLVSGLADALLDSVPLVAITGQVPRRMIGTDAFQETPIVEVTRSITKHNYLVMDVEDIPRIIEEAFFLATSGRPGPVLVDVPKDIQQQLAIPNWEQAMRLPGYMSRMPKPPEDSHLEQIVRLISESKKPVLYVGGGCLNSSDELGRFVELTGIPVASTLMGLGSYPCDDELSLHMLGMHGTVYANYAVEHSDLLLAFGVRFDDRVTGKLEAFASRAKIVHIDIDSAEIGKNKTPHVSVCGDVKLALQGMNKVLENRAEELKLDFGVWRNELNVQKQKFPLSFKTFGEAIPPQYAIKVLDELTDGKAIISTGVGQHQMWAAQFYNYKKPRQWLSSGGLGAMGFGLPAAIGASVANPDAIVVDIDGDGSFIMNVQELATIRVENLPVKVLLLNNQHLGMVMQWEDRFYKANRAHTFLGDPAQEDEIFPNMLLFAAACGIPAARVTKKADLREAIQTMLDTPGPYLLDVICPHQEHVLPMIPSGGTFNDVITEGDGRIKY
The experiment in a line: Inhibition of wild type Arabidopsis thaliana acetohydroxyacid synthase.
Details: not given
Turning to `COc1cc(OC)nc(Oc2cccc3c(C)nn(CC(=O)OC(C)(C)C)c(=O)c23)n1`, the Ki (commonly a dissociation constant, usually derived from enzyme kinetics or from competition with a known ligand) was 1560 µM.
As for `COc1cc(OC)nc(Oc2cccc3c(C)nn(CC4OCCO4)c(=O)c23)n1`, the inhibition constant (Ki) was found to be 778 µM.
As for `CO/N=C(/C)c1cccc(Oc2nc(OC)cc(OC)n2)c1C(=O)OC` [PYRIMINOBAC-METHYL], the Ki was 49 µM.

The subject of a further assay is Digitaria sanguinalis. Briefly: Herbicidal activity against Digitaria sanguinalis (hairy crabgrass) assessed as growth inhibition at 150 g ai/ha applied as post-emergence treatment under green house conditions measured 15 days post compound treatment. The assay is classed as functional. As to conditions: 360 h, read-out: GI. The procedure, abridged:
(§3)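 Monocot weeds grown in pots in a greenhouse and sprayed post-emergence at the one-leaf stage. Clay soil: pH 6.5, 1.6% organic matter, 37.3% clay, CEC 12.1 cmol/kg. Formulation: 100 g/L emulsified concentrate (DMF, TW-80) diluted with water to 150 g ai/ha. Untreated and DMF controls included. Growth inhibition scored visually after 15 days: ++ >80%, + 50-80%, − <50%.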
As for `COc1cc(OC)nc(Oc2cccc3c(C)nn(CC(=O)OC(C)(C)C)c(=O)c23)n1`, the inhibition of growth at 150 g/ha was under 50%.
Consider `COc1cc(OC)nc(Oc2cccc3c(C)nn(CC4OCCO4)c(=O)c23)n1`, for which the inhibition of growth at 150 g/ha was found to be 50%.
Regarding `CO/N=C(/C)c1cccc(Oc2nc(OC)cc(OC)n2)c1C(=O)OC` [PYRIMINOBAC-METHYL], the inhibition of growth at 150 g/ha was over 80%.

In another assay the test system is Chenopodium album. The experiment in a line: Herbicidal activity against Chenopodium album assessed as growth inhibition at 150 g ai/ha applied as post-emergence treatment under green house conditions measured 15 days post compound treatment. The assay is classed as functional. As to conditions: 360 h, read-out: GI. The method, boiled down: as §2
`COc1cc(OC)nc(Oc2cccc3c(C)nn(CC(=O)OC(C)(C)C)c(=O)c23)n1`: the inhibition of growth at 150 g/ha is under 50%.
The same measure, in the same setting: with `COc1cc(OC)nc(Oc2cccc3c(C)nn(CC4OCCO4)c(=O)c23)n1` the figure was 50%.
Still for that read-out and setting: with `CO/N=C(/C)c1cccc(Oc2nc(OC)cc(OC)n2)c1C(=O)OC` [PYRIMINOBAC-METHYL] the figure was over 80%.

In a further assay the test system is Echinochloa crus-galli. Briefly: Herbicidal activity against Echinochloa crus-galli (barnyard grass) assessed as growth inhibition at 150 g ai/ha applied as post-emergence treatment under green house conditions measured 15 days post compound treatment. The assay is classed as functional. As to conditions: 360 h, read-out: GI. The procedure, abridged: as §3
Consider `COc1cc(OC)nc(Oc2cccc3c(C)nn(CC(=O)OC(C)(C)C)c(=O)c23)n1`, for which the inhibition of growth at 150 g/ha was under 50%.
For the molecule `COc1cc(OC)nc(Oc2cccc3c(C)nn(CC4OCCO4)c(=O)c23)n1`, the inhibition of growth at 150 g/ha worked out at 50%.
Turning to `CO/N=C(/C)c1cccc(Oc2nc(OC)cc(OC)n2)c1C(=O)OC` [PYRIMINOBAC-METHYL], the inhibition of growth at 150 g/ha was over 80%.

The test system of a further assay is Amaranthus retroflexus. The experiment in a line: Herbicidal activity against Amaranthus retroflexus assessed as growth inhibition at 150 g ai/ha applied as post-emergence treatment under green house conditions measured 15 days post compound treatment. Format: functional. The settings on record: 360 h, read-out: GI. The method, boiled down:
as §2
In the case of `COc1cc(OC)nc(Oc2cccc3c(C)nn(CC(=O)OC(C)(C)C)c(=O)c23)n1`, the inhibition of growth at 150 g/ha is under 50%.
Consider `COc1cc(OC)nc(Oc2cccc3c(C)nn(CC4OCCO4)c(=O)c23)n1`, for which the inhibition of growth at 150 g/ha is over 80%.
Regarding `CO/N=C(/C)c1cccc(Oc2nc(OC)cc(OC)n2)c1C(=O)OC` [PYRIMINOBAC-METHYL], the inhibition of growth at 150 g/ha was over 80%.

The test system of a further assay is Setaria viridis. Briefly: Herbicidal activity against Setaria viridis (green foxtail) assessed as growth inhibition at 150 g ai/ha applied as post-emergence treatment under green house conditions measured 15 days post compound treatment. The assay is classed as functional. The settings on record: 360 h, read-out: GI. The method, boiled down: as §3
On to `COc1cc(OC)nc(Oc2cccc3c(C)nn(CC(=O)OC(C)(C)C)c(=O)c23)n1`, for which the inhibition of growth at 150 g/ha is under 50%.
Same read-out and setting: with `COc1cc(OC)nc(Oc2cccc3c(C)nn(CC4OCCO4)c(=O)c23)n1` the figure was over 80%.
